Consider 95 compounds from ChEMBL document CHEMBL4513216, “Probing the Open Global Health Chemical Diversity Library for Multistage-Active Starting Points for Next-Generation Antimalarials” (ACS Infect Dis, 2020).

A short description of the data set: Toxicity liver stage against HepG2, at 10uM. The data set is classed as cell-based. Also noted: test concentration 10 uM, cell line HepG2-A16-CD81EGFP. To be noted: human, HepG2-A16-CD81EGFP cells; read-out: INHIBITION
A digest of the protocol:
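Uninfected HepG2-A16-CD81EGFP cells, 3 × 10^3 per well, 1536-well, plated on prespotted compound at 10 μM final, parasite-free screening media added to match infected plates; puromycin 10 μM positive, DMSO 0.5% negative; run in parallel with 48 h PbLuc assay at 37 °C, 5% CO2; viability by CellTiter-Glo luminescence, normalized to controls.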
On to `O=C(Cn1cccc(S(=O)(=O)N2CCCC2)c1=O)c1ccccc1Cl`, for which the cytotoxicity at 10 µM is 1.08%. For `Cc1ccc(C(=O)NCCn2nc(-n3cncn3)ccc2=O)c(C)c1` the value was -1.25%; for `CC(=O)N1CC(=O)N(c2ccccc2)CC12CCN(Cc1ccsc1)C2` (stereo not given), 13.4%; for `O=C(O)c1ccc2c(c1)C1(CCCCC1)CN2C(=O)c1cccc(F)c1`, 2.49%. As to `CCCS(=O)(=O)N1CCC2(CCN(Cc3cccc(F)c3)C2=O)C1` (stereo not given), the cytotoxicity at 10 µM is 8.07%.

On to `O=C(O)c1nnn(-c2cc(F)cc(F)c2)c1-c1ccncc1`, for which the cytotoxicity at 10 µM worked out at 7.16%.

In the case of `CNC(=O)CSc1nc2c(cnn2Cc2ccc(F)cc2)c(=O)[nH]1`, the cytotoxicity at 10 µM was -16%.

As for `O=C(c1ccncn1)N1CCO[C@H]2[C@@H](OCc3cccnc3)CC[C@@H]21`, the cytotoxicity at 10 µM is -7.69%. Regarding `O=C(C1CCOCC1)N1CCC2(CC1)CC(Oc1ccccc1)CO2` (stereo not given), the cytotoxicity at 10 µM was -17.3%.

As to `COCC1COCCC12CCN(C(=O)CCc1ccccc1)CC2` (stereo not given), the cytotoxicity at 10 µM was -9.8%.

Consider `Cc1nn(C)c2cnn(Cc3ccc(C(=O)NC4CC4)o3)c12`, for which the cytotoxicity at 10 µM stood at 9.43%. Regarding `CSCc1cccc(S(=O)(=O)NCCCO)c1`, the cytotoxicity at 10 µM was -7.5%. On to `O=C(O)[C@H]1OCC(=O)N(Cc2cccc(F)c2)[C@@H]1c1ccc(Cl)cc1`, for which the cytotoxicity at 10 µM amounted to 8.9%. For `CN1C[C@@H](C(=O)NC(C)(C)C)[C@@]2(CCc3ccccc3C(=O)N2)C1`, the cytotoxicity at 10 µM was -3.79%. In the case of `Cc1cnc(CC2COCCN(C(=O)CN3CCOCC3)C2)cn1` (stereo not given), the cytotoxicity at 10 µM is 9.07%. As for `Cc1c(CN2CCCC(O)C2)[nH]c2ccc(F)cc12` (stereo not given), the cytotoxicity at 10 µM amounted to 9.35%. Regarding `Cc1cc(Oc2ccccc2)nc(C2CCCCN2)n1` (stereo not given), the cytotoxicity at 10 µM is -2.64%. As for `CC(C)S(=O)(=O)N1C[C@@H](c2ccccc2)[C@H]2[C@H]1CCCCCN2C`, the figure is 0.247%. As for `CCN1CCCC(c2nc(O)c3cc(C)ccc3n2)C1` (stereo not given), the figure is 8.02%. As for `NCCC(=O)N1CCC2(CC1)CN(C(=O)c1ccc(Cl)cc1)CCO2`, the figure is 3.1%. In the case of `CN1CCN(c2ncccc2N)CC1`, the cytotoxicity at 10 µM is 11.5%. As for `CN(CCc1ccccn1)C(=O)Nc1cc(C(F)(F)F)c[nH]c1=O`, the figure is 17.2%; as for `O=S(=O)(c1ccccc1)N1CCCC(Cn2cncn2)C1` (stereo not given), -4.28%. For `CC(NCCn1cccn1)c1ccc(F)cc1F` (stereo not given) the value was 1.99%. `Cc1ncsc1C(=O)N1CCCC1c1c(C)nn(C)c1C` (stereo not given): the cytotoxicity at 10 µM was found to be 0.71%. As for `OC1(CN2CCOC(Cn3cncn3)C2)CCCCC1` (stereo not given), the figure is 9.87%; as for `CN1CCCC(N(C)C(=O)c2ccc(NC(=O)c3ccc[nH]3)cc2)C1` (stereo not given), -11.4%. For `Cc1ccc(C(=O)N(C)CC(=O)Nc2cccc(C)n2)cn1` the value was -21.2%. On to `CCC(=O)N1CCCN(C(=O)C2SCCc3sccc32)CC1` (stereo not given), for which the cytotoxicity at 10 µM was -8.98%. For `COCCn1cc(C(=O)N2CCCC2c2cccc(C)c2)ccc1=O` (stereo not given) the value was 5.59%. As for `CC(C)CC(=O)NCCCc1cc(N)n(-c2ccccc2)n1`, the cytotoxicity at 10 µM is -5.29%. On to `CCCc1cc(NC2CCc3nc(CC)nn3C2)n2ncnc2n1` (stereo not given), for which the cytotoxicity at 10 µM was -16.3%. On to `Cc1ccc(C(=O)N2CCCN(C)c3ccc(F)cc32)o1`, for which the cytotoxicity at 10 µM is -5.26%. As for `OC1CCN(c2ccnc3c(F)cc(Br)cc23)CC1`, the figure is 11.6%; as for `Cn1[nH]c(C2CC2)c(-c2ccc3c(c2)OCO3)c1=N`, -47.5%; as for `CN(C)CCn1ccc2cc(NC(=O)NCc3ncnn3C)ccc21`, -6.52%. Take `CCCc1noc(CCC(=O)N2CCCC(c3ccn[nH]3)C2)n1` (stereo not given): the cytotoxicity at 10 µM was 12.2%. As for `O=C1COc2cc(C(=O)NCc3ccc(Cl)s3)ccc2N1`, the figure is 1.55%.

For `NS(=O)(=O)c1cnn(CCC(=O)N(Cc2ccccc2)C2CC2)c1`, the cytotoxicity at 10 µM came out at 4.53%. For `O=C(Nc1ccc(F)cc1F)N(CCC(F)(F)F)C[C@H](O)CO` the value was -7.64%; for `NC(=O)C1CCN(Cc2ccc(S(=O)(=O)N3CCCC3)o2)CC1`, 1.04%. `Cc1csc(N2CCN(Cc3ccn(C)c(=O)c3)CC2)n1`: the cytotoxicity at 10 µM worked out at 8.08%. With `CCc1nc(CN2CCCC(N(C)Cc3cnc(C)s3)C2)no1` (stereo not given), the cytotoxicity at 10 µM came out at 2.89%. For `Cc1nc(C)n(CC2CCCN2CC(=O)NCc2ccco2)n1` (stereo not given), the cytotoxicity at 10 µM was -18.5%. For `Cc1n[nH]c(C)c1C1COCCN1C(=O)Cc1cccc(F)c1` (stereo not given), the cytotoxicity at 10 µM was -10.7%. With `Cc1ccc(N2CCCC3(CCN(C(=O)CC(F)(F)F)C3)C2)nn1` (stereo not given), the cytotoxicity at 10 µM is -108%. For the compound `O=C(Cc1ccco1)N1C[C@H]2CCC[C@@]2(COCC2CC2)C1`, the cytotoxicity at 10 µM was -108%. For `COCc1cnc2n1CCN(C(=O)c1cn(C)c3ccccc13)C2C` (stereo not given) the value was -108%; for `O=C1COC2(CCN(c3ccccn3)CC2)CN1Cc1ccccn1`, -0.861%; for `CCn1cc2c(n1)C(COC)CN(C(=O)COc1ccccc1C)C2` (stereo not given), 0.719%. As for `Cc1ncoc1C(=O)N1CCn2c(COCC3CC3)cnc2C1C` (stereo not given), the figure is -1.67%; as for `COCc1cc(CNCc2c(C)n(CC(C)C)c3ccccc23)n[nH]1`, 12%. Turning to `COCC(C)N1CCc2onc(-c3ccc(F)c(F)c3)c2C1` (stereo not given), the cytotoxicity at 10 µM is -4.31%. Take `CCn1ccnc1CN1CCN(Cc2ccc(C)o2)[C@@H]2CS(=O)(=O)C[C@@H]21`: the cytotoxicity at 10 µM is -11.2%. `CCCN1CCCn2nc(CNC(=O)CCOC)cc2C1`: the cytotoxicity at 10 µM was -12.2%. As for `CCOc1ccc(C(=O)N2CCC(Oc3ccccc3)(C(=O)O)CC2)o1`, the figure is 14.1%. As for `c1cncc(CN(Cc2ccsc2)Cc2ccc(C3CCCCO3)o2)c1` (stereo not given), the figure is 14.8%; as for `CCCn1cc(NC(=O)NCC2CCS(=O)(=O)C2)nn1` (stereo not given), 0.186%; as for `CNC(=O)c1ccc(-n2c(COCC(=O)O)nc3c(C)cccc32)o1`, -3.33%. As for `CN(C)Cc1ccc(C2CCCCN2C(=O)c2cc(=O)[nH]c(=O)[nH]2)cc1` (stereo not given), the figure is -3.95%; as for `CC(C)(O)CCc1ccc(C(=O)NCCC2CCCOC2)cc1` (stereo not given), 0.782%; as for `CCCS(=O)(=O)N[C@H]1CN(c2ncccc2C(N)=O)C[C@@H]1C(C)C`, 5.78%. `O=C(CCSc1ccc2c(c1)OCCO2)NCC1CCS(=O)(=O)C1` (stereo not given): the cytotoxicity at 10 µM is -4.01%. As for `O=C1CCC2(CCOC2)CN1Cc1ccc2nsnc2c1` (stereo not given), the figure is -7.73%; as for `Cc1cccc(OC2(C(=O)O)CCN(C(=O)CCc3ccco3)CC2)c1`, 4.3%.

As to `CCN(Cc1noc(C)n1)C(=O)C(c1ccc(C)cc1)N(C)C` (stereo not given), the cytotoxicity at 10 µM is -5.21%. For `CC(=O)N1CCCC(C(=O)N2CCN(c3cnn(C)c(=O)c3)CC2)C1` (stereo not given) the value was 0.761%; for `CCOCC1CCN(C(=O)C(c2ccccc2F)N(C)C)CC1` (stereo not given), 5.06%; for `Cc1nc(N2CCN(C(=O)c3ccccc3)CC2)cc(-n2ccnc2)n1`, 0.0237%. For the compound `CCC(C)c1ccc(NC(=O)C2CCN(C(=O)COC)CC2)cc1` (stereo not given), the cytotoxicity at 10 µM is -3.16%. As for `O=C1Nc2ccccc2C12CCCN(Cc1ccncc1)C2` (stereo not given), the figure is 4.32%; as for `CNc1cc(C)nc(N2CCC3(CC2)[C@H](O)C[C@@H]3OCCO)n1`, -1.82%. For `Cc1cc(NCc2cc3n(n2)CCCN(C(=O)N(C)C)C3)ncn1` the value was -11.4%. `Cc1cc(N2CCN3CCCCC3C2)n2nc(C)c(C)c2n1` (stereo not given): the cytotoxicity at 10 µM is -10.4%. Take `Cc1cc(-c2nn(C)c(Cl)c2CN2CCOCC2CC(=O)O)no1` (stereo not given): the cytotoxicity at 10 µM is -12.2%. For `COc1ccccc1OCCNC(=O)CN1CCN(C)CC1C` (stereo not given) the value was -12.1%; for `CC(C)c1ncc2c(n1)CN(Cc1nc(-c3ccco3)no1)CC2`, -11.4%; for `CCCc1nnc(NC(=O)Cc2c(C)nc(C)[nH]c2=O)s1`, -10.7%. On to `Cc1cc(NC(=O)CN2CCc3cncnc3C2)no1`, for which the cytotoxicity at 10 µM was -11.5%. On to `Cc1ccc2[nH]c(C(=O)N3CCCC3Cn3cccn3)cc2c1` (stereo not given), for which the cytotoxicity at 10 µM was -12%. For `Cn1cc(CCNC(=O)NC2CCN(Cc3ccccn3)CC2)cn1` the value was -16.4%; for `COc1ccc(NC(=O)NCCCn2nc3ccccn3c2=O)cc1`, -13.3%; for `CC1CCCCN1CCNC(=O)c1ccn(-c2cccc(F)c2)n1` (stereo not given), -26%. Turning to `Cc1csc(N2CCCN(C(=O)C(C(C)C)n3cncn3)CC2)n1` (stereo not given), the cytotoxicity at 10 µM was -7.71%. For `CCc1ccc(OCC(O)CN2CCC(O)CC2)cc1` (stereo not given) the value was 3.99%; for `CCn1cc(CN2CCCN(C(=O)c3ccn(C)c(=O)c3)CC2)cn1`, -0.794%; for `O=C(c1ccoc1)N1C[C@@H]2[C@@H](C1)OCC(=O)N2Cc1cccnc1`, 3.33%. As for `Cc1ccc(C(=O)N2CC[C@H]3[C@@H]2CCC(=O)N3c2ccccc2)cn1`, the figure is -112%.

Regarding `Cc1oncc1C(=O)NCc1cc(=O)n2c(n1)CN(C)CCC2`, the cytotoxicity at 10 µM turned out to be 5.02%. `Cn1nc(C2CNCCO2)cc1CCOc1ccc(Cl)cc1` (stereo not given): the cytotoxicity at 10 µM is -7.72%. Consider `O=C(NC[C@]12COC[C@H]1CN(Cc1cccnc1)C2)C1CCC1`, for which the cytotoxicity at 10 µM was -105%. As for `CCOCC1CN(Cc2ccoc2)Cc2nn(C)cc21` (stereo not given), the figure is -2.8%; as for `Cc1ccc(CN2CCC3(CC2)NC(=O)CC3c2ccncc2)cc1C` (stereo not given), 3.75%. `O=C(C1=CCCC1)N1C[C@@H]2COC[C@]2(COc2ncccc2F)C1`: the cytotoxicity at 10 µM is -99.3%.

As to `c1cnn(Cc2cn3c(n2)CN(Cc2nccs2)CC3)c1`, the cytotoxicity at 10 µM was 2.76%.
